Assay results as given in ChEMBL document CHEMBL1255454, “Systematic approach to optimizing specifically targeted antimicrobial peptides against Streptococcus mutans” (2010).
The source made the active and inactive calls. The calls are words filed in the database; no cut-off is given here.

Tests used:
Streptococcus mitis [1] = assay: Antimicrobial activity against Streptococcus mitis ATCC 903 at 25 ug/ml after 30 mins by time-kill assay; assay type: functional, organism-based
Summary of the method: (§1)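 Time-kill. Overnight cultures were diluted in BHI to A600 0.08 and treated with peptide at 25 µg/ml for 30 s to 2 h. Aliquots were diluted 1:50 in BHI, held on ice, plated and counted after 24 h as surviving CFU/ml. Three independent experiments, mean with SD; unpaired Student t test.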

Streptococcus sanguinis [2] = assay: Antimicrobial activity against Streptococcus sanguinis assessed as inhibition of bacterial biofilm formation at 50 uM after 10 mins; assay type: functional
Summary of the method: (§2)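 Mixed-species biofilms were grown 24 h at 37°C anaerobically in TH with 50% filter-sterilized pooled human saliva and 1% sucrose. Inoculum: S. mutans JM11 at 1 × 10^6 CFU/well plus S. oralis, S. gordonii, S. sanguinis, S. mitis and S. salivarius at 2 × 10^5 CFU/well each. Survivors were plated on TH agar for total streptococci and on TH agar with 800 µg/ml spectinomycin for JM11. Detection limit 100 CFU/ml.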

[3] = test system: Streptococcus gordonii str. Challis; assay: Antimicrobial activity against Streptococcus gordonii Challis DL1 at 25 ug/ml after 30 mins by time-kill assay; assay type: functional; summary of the method: as §1
Streptococcus mutans [4] = assay: Antimicrobial activity against Streptococcus mutans UA159 at 25 ug/ml after 30 mins by time-kill assay; assay type: functional; summary of the method: as §1
Streptococcus mutans [5] = assay: Antimicrobial activity against Streptococcus mutans JM11 assessed as inhibition of bacterial biofilm formation at 50 uM after 10 mins; assay type: functional; summary of the method: as §2
Staphylococcus aureus = assay: Antimicrobial activity against methicillin-resistant Staphylococcus aureus after 16 to 20 hrs by broth microdilution assay; assay type: functional
Summary of the method: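 MRSA grown aerobically in BHI at 37°C. Broth microdilution: 2-fold peptide dilutions in 1× Mueller-Hinton broth, first round 500 to 0.97 µg/ml; if activity below 62.5 µg/ml, sometimes a second round at 64 to 0.5 µg/ml, reporting the mode. Inoculum ~1 × 10^5 CFU/ml, 37°C for 16-20 h. A600 read. MIC = lowest concentration giving complete inhibition or ≥90% turbidity reduction versus peptide-free control.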

Pseudomonas aeruginosa = assay: Antimicrobial activity against Pseudomonas aeruginosa PAK after 16 to 20 hrs by broth microdilution assay; assay type: functional
Summary of the method: (§3)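 Broth microdilution. Twofold peptide dilutions were made in 50% BHI–50% sterile water for oral streptococci and in 1× Mueller-Hinton broth for the other bacteria. First round 500 to 0.97 µg/ml; a second round of 64 to 0.5 µg/ml was run in some cases, reporting its mode. Inoculum ~1 × 10^5 CFU/ml, 37°C for 16–20 h. Read A600; MIC taken as complete inhibition or ≥90% turbidity reduction versus peptide-free control.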

Streptococcus salivarius = assay: Antimicrobial activity against Streptococcus salivarius assessed as inhibition of bacterial biofilm formation at 50 uM after 10 mins; assay type: functional; summary of the method: as §2
Streptococcus gordonii = assay: Antimicrobial activity against Streptococcus gordonii assessed as inhibition of bacterial biofilm formation at 50 uM after 10 mins; assay type: functional; summary of the method: as §2
Streptococcus mutans [6] = assay: Antimicrobial activity against Streptococcus mutans UA159 after 16 to 20 hrs by broth microdilution assay; assay type: functional; summary of the method: as §3
Streptococcus oralis = assay: Antimicrobial activity against Streptococcus oralis assessed as inhibition of bacterial biofilm formation at 50 uM after 10 mins; assay type: functional; summary of the method: as §2
Streptococcus sanguinis [7] = assay: Antimicrobial activity against Streptococcus sanguinis NY101 at 25 ug/ml after 30 mins by time-kill assay; assay type: functional, organism-based; summary of the method: as §1
Streptococcus mutans [8] = assay: Antimicrobial activity against Streptococcus mutans UA159 assessed as inhibition of viability of bacterial biofilm at 25 ug/ml treated for 1 min measured after 4 hrs; assay type: functional
Summary of the method: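 S. mutans biofilms were seeded from overnight culture diluted 1:50 in TH broth with 0.5% sucrose, centrifuged, and grown 4 h anaerobically at 37°C. They were exposed to peptide in 1× PBS for about 1 min, washed, and given fresh TH broth without sucrose. Recovery was read as A600 after 4 h anaerobic incubation at 37°C. Three experiments; unpaired t test.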

[9] = Antimicrobial activity against Streptococcus gordonii Challis DL1 after 16 to 20 hrs by broth microdilution assay; assay type: functional, Streptococcus gordonii str. Challis; summary of the method: as §3
Streptococcus sanguinis [10] = assay: Antimicrobial activity against Streptococcus sanguinis NY101 after 16 to 20 hrs by broth microdilution assay; assay type: functional; summary of the method: as §3
Streptococcus mutans [11] = assay: Antimicrobial activity against Streptococcus mutans UA159 assessed as inhibition of bacterial biofilm formation at 25 uM after 3 mins by fluorescence assay; assay type: functional
Summary of the method: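 S. mutans UA159 overnight culture was diluted 1:5,000 in TH with 1% sucrose and grown as biofilm for 24 h. Biofilms were exposed 3 min at room temperature to 25 µM fluorescein-labelled peptide in HEPES/NaHCO3/NaCl/MgCl2 buffer with 0.1% CTAB, pH 7.4, then washed twice. Green fluorescence images were taken and biofilm-associated green pixels quantified as binding intensity units.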

Streptococcus mitis [12] = assay: Antimicrobial activity against Streptococcus mitis assessed as inhibition of bacterial biofilm formation at 50 uM after 10 mins; assay type: functional; summary of the method: as §2
Streptococcus mitis [13] = assay: Antimicrobial activity against Streptococcus mitis ATCC 903 after 16 to 20 hrs by broth microdilution assay; assay type: functional; summary of the method: as §3

Substance | Activity (Streptococcus mitis [1]) | inhibition (Streptococcus sanguinis [2]) | Activity [3] | Activity (Streptococcus mutans [4]) | inhibition (Streptococcus mutans [5]) | MIC (Staphylococcus aureus) | MIC (Pseudomonas aeruginosa) | inhibition (Streptococcus salivarius) | inhibition (Streptococcus gordonii) | MIC (Streptococcus mutans [6]) | inhibition (Streptococcus oralis) | Activity (Streptococcus sanguinis [7]) | inhibition (Streptococcus mutans [8]) | MIC [9] | MIC (Streptococcus sanguinis [10]) | inhibition (Streptococcus mutans [11]) | inhibition (Streptococcus mitis [12]) | MIC (Streptococcus mitis [13])
H-FKKFWKWFRRF-NH2 | Active | inactive | Active | Active | Active | 16 µg/mL | 32 µg/mL | inactive | inactive | 8 µg/mL | inactive | Active | Active | 16 µg/mL | 32 µg/mL | Active | inactive | 16 µg/mL
H-FIKHFIHRFGGGFKKFWKWFRRF-NH2 | Active | inactive | Active | Active | Active | 16 µg/mL | 62.5 µg/mL | inactive | inactive | 4 µg/mL | inactive | Active | Active | 62.5 µg/mL | 16 µg/mL | Active | inactive | 32 µg/mL
